Results: ChEMBL document CHEMBL3526126, “Amide hydrolysis of a novel chemical series of microsomal prostaglandin E synthase-1 inhibitors induces kidney toxicity in the rat” (Drug Metab Dispos, 2013)

Assays:
[1] = AUC (0 to 24 hrs) in Wistar Hannover rat at 1000 umol/kg, po qd measured on day 1; conditions: plasma
Rattus norvegicus [2] = assay: Toxicity in Wistar Hannover rat kidney assessed as pale organ discoloration at 1000 umol/kg, po qd administered for 7 days measured on day 7 by necroscopic analysis; type: organism-based; conditions: in vivo, 168 h
Rattus norvegicus [3] = assay: Toxicity in Wistar Hannover rat kidney assessed as inflammation in renal pelvis at 1000 umol/kg, po qd administered for 7 days measured after day 8 by hematoxylin/eosin staining-based light microscopic analysis; type: organism-based; conditions: in vivo, 168 h
Procedure, shortened: (§1)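 Wistar Hannover rats, about 8 weeks old, were gavaged once daily (10 ml/kg) for 7 days. One day after the last dose they were killed by carotid exsanguination under isoflurane/oxygen. Kidneys were fixed in buffered formalin, embedded in paraffin, sectioned, stained with hematoxylin and eosin, and examined by light microscopy.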

[4] = Cmax in Wistar Hannover rat at 1000 umol/kg, po qd measured on day 1; conditions: in vivo
Rattus norvegicus [5] = assay: Drug metabolism in Wistar Hannover rat assessed as formation of 4-(phenylethynyl)benzoic acid conjugated with mono-oxidized and sulfate conjugated matabolite in plasma at 500 umol/kg, po qd administered for 7 days measured on day 7 by LC-MS analysis; type: ADME, organism-based; conditions: in vivo, 168 h
Rattus norvegicus [6] = assay: Drug metabolism in Wistar Hannover rat assessed as formation of mono-oxidized metabolite +16 in plasma at 500 umol/kg, po qd administered for 7 days measured on day 7 by LC-MS analysis; type: ADME, organism-based; conditions: in vivo, 168 h
[7] = Drug metabolism in Sprague-Dawley rat hepatocytes assessed as formation of benzene-1,2-disulfonamide metabolite M1 at 1 to 10 uM by radio monitoring method; type: ADME, cell-based, Hepatocyte
Procedure, shortened: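 Hepatocytes at 1 × 10^6 cells/ml in William's medium were incubated at 37°C with gentle shaking under 5% CO2, with substrate at […]. Separation was on an Atlantis T3 column (100 × 4.6 mm) at 1 ml/min, split 1:20 to the ion source and a flow scintillation monitor. Scintillation cocktail was added at 4 ml/min through a 0.5 ml flow cell.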

[8] = Cmax in male Wistar Hannover rat at 500 umol/kg, po qd measured on day 1; conditions: in vivo
[9] = Cmax in female Wistar Hannover rat at 500 umol/kg, po qd administered for 7 days measured on day 7; conditions: in vivo
[10] = Cmax in male Wistar Hannover rat at 1000 umol/kg, po qd measured on day 1; conditions: in vivo
Rattus norvegicus [11] = assay: Toxicity in Wistar Hannover rat kidney assessed as tubular degeneration /regeneration at 500 umol/kg, po qd administered for 7 days […]; type: organism-based; conditions: in vivo, 168 h
Procedure, shortened: as §1

[12] = Drug metabolism in cryopreserved human hepatocytes assessed as amide hydrolysis at 1 to 10 uM by LC-MS analysis; type: ADME, cell-based, Hepatocyte
Procedure, shortened: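 Hepatocytes at 1 × 10^6 cells/ml in William's medium incubated at 37°C with gentle shaking under 5% CO2. Substrate was at […]. Metabolites were analysed by LC-MS.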

[13] = AUC (0 to 24 hrs) in female Wistar Hannover rat at 500 umol/kg, po qd measured on day 1; conditions: plasma
[14] = Cmax in Sprague-Dawley rat at 1000 umol/kg, po qd administered for 7 days measured on day 7; type: ADME, organism-based; set-up: dose 1000 umol/kg, route oral; conditions: in vivo
Procedure, shortened: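 Toxicity study 2: 2 female satellite rats per dose group. Dosing was once daily by oral gavage (10 ml/kg) for 7 days. Tail-vein EDTA blood was taken at 2, 4, 6, 7 and 24 h on day 1 and on day 7, then chilled and centrifuged to plasma. Parent and M1 were quantified by LC-MS/MS, with M1 measured in negative electrospray mode.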

[15] = AUC (0 to 24 hrs) in female Wistar Hannover rat at 1000 umol/kg, po qd measured on day 1; conditions: plasma

AUC(0-t) at 24 h [1]: 1370 µM·h | Cmax [4]: 105 µM | Drug metabolism (Rattus norvegicus [5]): metabolite_detected | Drug metabolism (Rattus norvegicus [6]): metabolite_detected | Drug metabolism [7]: metabolite_not_detected | Cmax [8]: 73 µM | Cmax [9]: 39 µM | Cmax [10]: 46 µM | Drug metabolism [12]: metabolite_not_detected | AUC(0-t) at 24 h [13]: 450 µM·h | Cmax [14]: 95 µM | AUC(0-t) at 24 h [15]: 1020 µM·h
SMILES: NS(=O)(=O)c1ccccc1S(=O)(=O)NC(=O)c1ccc(C#Cc2ccccc2)cc1
Activity (Rattus norvegicus [2]): Toxic | Activity (Rattus norvegicus [3]): Toxic | Activity (Rattus norvegicus [11]): Toxic
